This is a sample that favours compounds with a hit; in the whole collection about 2.4% have one here.
Runt-SMMHC FRET – blocks binding of human RUNX1 Runt domain to CBFb-SMMHC; AID 1434; inhibition, % at 20 µM; 220,000 compounds, 0.74% hits; Cerulean-Runt/Venus-CBFb-SMMHC FRET ratio 530/480, 1 h;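 active = mean inhibition across duplicate retests at 20 µM reaching about 50%, limit read from the data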;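 also: 0% = DMSO wells and 100% = wells with excess untagged CBFb-SMMHC; inhibitors lower the FRET ratio by blocking Runt binding to CBFb-SMMHC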
MEX-5 binding – C. elegans MEX-5 TCR-2 RNA binding activity; AID 1832; 300,000 compounds, 0.38% hits; MEX-5/FITC-TCR2 RNA binding, fluorescence polarization; active compounds read low; activity score (negative = inhibition of binding), % at 10 µM;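 active = inhibition past about -25% in most replicates, and total fluorescence under double the plate's negative control median, limit read from the data; inconclusive = replicates evenly split on the limit, or fluorescence at least double controls; inactive = too little inhibition in most replicates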;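 also: 0% = DMSO and -100% = 5 µM competing unlabeled TCR2 RNA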
Target sequence (Q9XUB2 whole entry, looked up): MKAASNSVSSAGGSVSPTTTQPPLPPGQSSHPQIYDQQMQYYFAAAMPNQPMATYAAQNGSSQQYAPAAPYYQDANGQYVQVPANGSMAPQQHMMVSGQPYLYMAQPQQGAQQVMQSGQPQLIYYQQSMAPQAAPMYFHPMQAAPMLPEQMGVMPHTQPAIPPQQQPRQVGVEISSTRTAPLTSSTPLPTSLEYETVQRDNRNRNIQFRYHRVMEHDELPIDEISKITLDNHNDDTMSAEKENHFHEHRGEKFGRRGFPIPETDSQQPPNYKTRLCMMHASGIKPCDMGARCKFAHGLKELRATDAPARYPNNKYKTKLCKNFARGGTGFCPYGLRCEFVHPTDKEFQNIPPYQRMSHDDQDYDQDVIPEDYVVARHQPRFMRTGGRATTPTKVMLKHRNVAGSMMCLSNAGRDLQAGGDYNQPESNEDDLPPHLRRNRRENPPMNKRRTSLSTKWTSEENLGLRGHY
EBV gp42 inh – inhibitors of Epstein-Barr virus glycoprotein 42; Q1HVG2; Fluorescence polarization binding assay, mP read-out; inhibition, % (tested at 21.74 µM); 220,000 compounds, 0.42% hits; in the data active = inhibition above about 50%
Target sequence (Q1HVG2 whole entry, looked up): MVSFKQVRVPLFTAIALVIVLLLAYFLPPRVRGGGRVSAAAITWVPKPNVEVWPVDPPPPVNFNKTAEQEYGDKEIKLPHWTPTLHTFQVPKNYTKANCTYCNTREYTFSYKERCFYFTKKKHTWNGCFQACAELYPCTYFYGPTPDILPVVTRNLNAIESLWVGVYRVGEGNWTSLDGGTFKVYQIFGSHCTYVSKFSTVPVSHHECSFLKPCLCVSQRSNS
LANA-H2B inh – blocks KSHV LANA binding to histone H2A/H2B; Q9QR71; cell-free LANA-H2A/H2B peptide, fluorescence polarization; inhibition, % (test concentration not listed); 320,000 compounds, 0.6% hits; AID 2629; in the data active = inhibition mostly above about 10%, no sharp cut-off; inactive = mostly below about 6.7%
RanGTP-Imp inh – disruptors of Ran-importin-beta complex formation – biochemical, FRET, CFP-Ran, YFP-importin-beta, homogeneous, primary screen; cell-free CFP-Ran/YFP-importin-beta FRET ratio; inhibition, % (test concentration not listed); 300,000 compounds, 1.1% hits;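 active = more than half of the replicate wells show a fall in the fluorescence ratio signal beyond about 16%, limit read from the data, passing the limit was not always enough; inconclusive = exactly half of the replicate wells pass the set limit; inactive = fewer than half of replicates pass the limit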;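 also: 0% = DMSO wells and 100% = Ran loaded with GDP instead of GTP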
Runt-CBFb FRET – inhibitors of human RUNX1 Runt domain binding to CBFb; Cerulean-Runt/Venus-CBFb FRET ratio 530/480, 1 h; inhibition, % at 20 µM; 220,000 compounds, 0.46% hits;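 active = inhibition over about 50% at 20 µM in the single-dose screen, limit read from the data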;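 also: 0% = DMSO wells and 100% = excess unlabeled CBFb competitor control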
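Schedule: protein complex preformed 1 h, compound exposure 1 h, room temperature, dark; test system: Cerulean-labeled Runt domain protein; amount: 100 nM per protein; buffer or medium: Tris 50 mM pH 7.5, KCl, K2SO4, 0.01% BSA; read-out: loss of energy transfer signal; detection: FRET fluorescence; controls: 5 µM unlabeled CBFb as full-inhibition high control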
* hit, by the source's call; ? = inconclusive; nt = no result given; + = active, no number.

SMILES | Runt-SMMHC FRET | MEX-5 binding | EBV gp42 inh | LANA-H2B inh | RanGTP-Imp inh | Runt-CBFb FRET
COC(=O)C1=NNC2(c3ccc(Cl)cc3)C(=O)N(c3ccccc3)C(=O)C12 (configuration not stated) | -1 | -2 | 17 | -3 | -5 | 6
O=C(C[n+]1cccc2ccccc21)c1ccc(Br)cc1 | nt | 5 | nt | 0 | -11 | nt
c1ccc(-c2nnc(SCC3CCCCO3)nc2-c2ccccc2)cc1 (configuration not stated) | 3 | 0 | -5 | 4 | -5 | 10
c1ccc(N2CCN(C3CC4CCC3C4)CC2)cc1 (configuration not stated) | nt | 1 | nt | 2 | -1 | nt
O=C(CC1CCCC1)NNC(=O)c1ccc(F)cc1 | nt | -3 | nt | -2 | nt | nt
O=C(Nc1ccc(O)c(-c2nc3ccccc3s2)c1)C1=COCCO1 | 11 | 2 | -7 | 7 | 3 | 9
O=C(c1cc(COc2ccc(F)c(F)c2)on1)N1CCN(C/C=C/c2ccccc2)CC1 | nt | -3 | nt | nt | 5 | nt
CCC(=O)N1c2ccc(S(=O)(=O)NCCc3ccc(C)cc3)cc2CC1C (configuration not stated) | nt | -4 | nt | 14* | -1 | nt
CCCCn1c(=O)c(CCC(=O)OC(C)C(=O)Nc2cccc(Cl)c2Cl)nc2ccccc21 (configuration not stated) | -5 | 0 | -23 | 2 | 1 | -1
COc1ccccc1CNC(=O)COC(=O)Cc1cccs1 | 1 | -1 | -8 | 0 | 0 | 2
Nc1nc2nc(-c3ccc(Cl)cc3)cc(C(F)(F)F)n2n1 | 76* | 0 | -11 | 1 | ? | 24
CC(C)NC(=O)c1sc2nc(-c3cccs3)cc(-c3cccs3)c2c1N | 0 | -10 | 64* | -4 | 5 | 2
CCOc1ccc(CCNC(=O)c2ccc(S(=O)(=O)N3CCCC3)cc2)cc1OCC | nt | 1 | nt | -15 | 0 | nt
COCCNC(=O)C(C#N)c1nc2ccccc2nc1N1CCCCCC1 (configuration not stated) | 51* | -7 | 1 | 2 | 72* | 44
O=C(Nc1cccc(C(F)(F)F)c1)c1cc2c(s1)-c1ccccc1OC2 | 87* | 0 | -7 | -7 | 41* | 45
O=C(N=Nc1ccc(NOC(=O)c2ccccc2Br)cc1)c1ccccc1O | -2 | -1 | 51* | 4 | 6 | 4
Cc1c(NC(=S)N2CCN(c3ccc(F)cc3)CC2)c(=O)n(-c2ccccc2)n1C | 0 | 1 | -7 | 0 | -1 | 1
CC1(C)CC(=O)C(C=Nc2cccc(/N=C/C3=C(O)CC(C)(C)CC3=O)n2)=C(O)C1 | 7 | 2 | -3 | nt | 32* | 3
Cn1c2c(c(=O)n(C)c1=O)C(C(F)(F)F)(C(F)(F)F)N=C(c1ccccc1Cl)N2 | 0 | nt | -5 | 4 | 4 | 3
CSc1ncccc1C(=O)N(C)CC(=O)Nc1ccc(Cl)cc1 | nt | 1 | nt | -2 | -2 | nt
COc1cc(/C=C2/C(=O)NN(c3ccc(C)c(Cl)c3)C2=O)cc([N+](=O)[O-])c1O | nt | -11 | nt | -4 | -4 | nt
COc1cc(C)nc(-c2csc(C)n2)n1 | -10 | 0 | -1 | 20* | -3 | 2
CC(C)CCNC(=O)CCCCn1c(=O)[nH]c2ccsc2c1=O | 1 | -1 | -8 | 6 | -3 | 0
COc1ccc(CCNC(=O)C(=O)NCC2CCCO2)cc1OC (configuration not stated) | -4 | -1 | -2 | 41* | -3 | -1
NC(=O)c1c(NC(=O)c2ccc(S(=O)(=O)N3CCOCC3)cc2)sc2c1CCCCC2 | -32 | -1 | -6 | 4 | 2 | -4
SMILES | Runt-SMMHC FRET | MEX-5 binding | EBV gp42 inh | LANA-H2B inh | RanGTP-Imp inh | Runt-CBFb FRET
CN(CC(=O)Nc1cccc(Cl)c1)C1=NS(=O)(=O)c2ccccc21 | nt | nt | nt | -3 | nt | nt
CSc1ccc(Cl)c(C(=O)NNC(=O)c2csc(N3CCOCC3)n2)c1 | nt | -5 | nt | 6 | 9 | nt
Cc1ccc2cccc(OCC(=O)Nc3cccc(S(=O)(=O)N4CCCC4)c3)c2n1 | nt | nt | nt | 0 | nt | nt
Cc1ccccc1C(=O)N1CC(=O)Nc2ccc(F)cc2C1c1ccccc1 (configuration not stated) | nt | 0 | nt | -2 | 2 | nt
Cc1cccn2c(=O)c3cc(C(=O)NCC(C)C)sc3nc12 | nt | 1 | nt | 0 | -4 | nt
Oc1ccc(-c2cn3c(n2)SCC3)cc1O | 24 | -40* | -22 | 3 | -1 | 33
C=CCOc1ccc(/C=C2/C(=N)N3N=C(CC(=O)N4CCCC4)SC3=NC2=O)cc1OC | nt | 1 | nt | 1 | 4 | nt
O=C(Nc1ccc2c(c1)nc1n2CCN(C2CCCCC2)C1)NC1CCCCC1 | 15 | -8 | 83* | 1 | -2 | 0
CCOC(=O)C1CCCN(C(=O)c2cc(S(=O)(=O)N3CCCCC3)ccc2C)C1 (configuration not stated) | -8 | -2 | -20 | -4 | -4 | 1
Oc1cccc(/C=N/N=C/c2cccc(O)c2O)c1O | nt | -37* | nt | -2 | -1 | nt
Oc1ccc2nnc3c(Br)cnn3c2c1 | nt | ? | nt | 19* | 53* | nt
Cc1ccc(C(=O)NC(=S)NCC2CCCO2)cc1[N+](=O)[O-] (configuration not stated) | -2 | 0 | 7 | 1 | 1 | -2
O=C(NC(CO)Cc1ccc([N+](=O)[O-])cc1)C(Cl)Cl (configuration not stated) | 0 | -1 | -4 | 22* | nt | 2
COc1ccc(-c2nc3ccccc3[nH]2)cc1 | -3 | -7 | -8 | 2 | 7 | 1
CC(=O)Nc1ccc(S(=O)(=O)N2CCC(c3nc4c(nnn4Cc4ccccc4Cl)c(=O)[nH]3)CC2)cc1 | nt | -1 | nt | 1 | 1 | nt
O=C(Nc1ccc(Oc2c(F)c(F)c(F)c(F)c2F)cc1)OC1CCN2Cc3ccccc3N=C12 (configuration not stated) | -5 | -2 | -19 | 15* | -1 | 1
N#CC1=C(N)OC2=C(CC/C2=C\c2ccc(F)cc2)C1c1ccc(F)cc1 (configuration not stated) | -135 | -2 | 61* | 1 | nt | -55
Cc1csc(NC(=O)CCCc2cccs2)n1 | -2 | 0 | -10 | 181* | 1 | 2
O=C(CN1C(=O)CSc2ccc(S(=O)(=O)N3CCOCC3)cc21)N1CCCCC1 | nt | 4 | nt | -4 | 62* | nt
Cc1cccnc1Nc1nc(-c2ccccc2)cs1 | nt | 2 | nt | 23* | 3 | nt
CC(OC(=O)CNS(=O)(=O)c1ccc(C#N)cc1)C(=O)Nc1ccc(Cl)cn1 (configuration not stated) | nt | 1 | nt | nt | 0 | nt
CCC(O)(CC)C(=O)NN(C(=O)Nc1csc2c1CCCC2)c1ccccc1 | -2 | 1 | 21 | 2 | -2 | 0
CCCCc1cc(=O)oc2cc(O)ccc12 | 86* | -1 | 0 | 0 | 4 | 40

Screening results deposited in PubChem by several laboratories.
